# SIAE inh – human SIAE inhibitors, primary screen, biochemical, fluorescence polarization, FP-Rh probe, 1536-well HTS; Sialate O-acetylesterase (Homo sapiens), Q9HAT2; SIAE FP-Rh probe binding; inhibition, % at 9.66 µM; 0.69% of 370,000 active;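 active = inhibition above a cutoff: mean of compounds within the control limits plus 3 SD of those, cut at about 17% in these data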;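 note: 0% = plate median of compound wells and 100% = probe without SIAE protein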
# PRMT1 inh – PRMT1 methyltransferase inhibitors, primary screen, biochemical, fluorescence polarization; Protein arginine N-methyltransferase 1 (Homo sapiens), Q99873; recombinant PRMT1, activity-based probe fluorescence polarization; inhibition, % at 2.79 µM; 1.3% of 370,000 active;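 active = inhibition above about 21% made by adding two undisclosed values, limit read from the data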
# mABHD4 FP – ABHD4 inhibitors, primary screen, biochemical, fluorescence polarization, mouse | purified mABHD4, FP-Rh probe fluorescence polarization | 0.54% of 370,000 active | inhibition, % at 8.92 µM | (Lyso)-N-acylphosphatidylethanolamine lipase (Mus musculus), Q8VD66;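 active = inhibition exceeding the mean over every tested compound plus 3 SD, cut at about 30% in these data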;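 note: 0% = plate median of compound wells and 100% = S159A mutant with DMSO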
# Target sequence (Q8VD66 whole entry, looked up): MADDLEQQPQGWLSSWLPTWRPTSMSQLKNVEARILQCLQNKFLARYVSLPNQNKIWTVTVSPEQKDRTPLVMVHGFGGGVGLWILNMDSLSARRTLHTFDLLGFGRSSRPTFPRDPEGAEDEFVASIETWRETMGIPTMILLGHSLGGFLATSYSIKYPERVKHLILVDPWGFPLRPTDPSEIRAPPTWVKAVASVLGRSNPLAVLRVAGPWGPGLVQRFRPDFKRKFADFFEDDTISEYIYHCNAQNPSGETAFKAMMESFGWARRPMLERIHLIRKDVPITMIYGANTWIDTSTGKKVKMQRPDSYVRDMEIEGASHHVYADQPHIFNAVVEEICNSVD
#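 Test system: mABHD4 protein; Read-out basis: % inhibition; Incubation: 45 min + 60 min at 25 °C; Repeats: single replicate; Technique: fluorescence polarization with parallel and perpendicular emission, 525/598 nm; Compound: 8.92 µM, single dose; Benchmarks: full inhibition S159A mutant plus DMSO, zero as sample-well median.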
# JMJD2C inh – inhibitors of GASC-1 histone demethylase, primary screen, biochemical, fluorescence, DELFIA europium; inhibition, % at 2.35 µM; GST-JMJD2C(1-420) H3K9me3 demethylation; 0.069% of 330,000 active;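 active = more than half of a compound's replicate wells show inhibition beyond 50%, single wells judged on their own value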;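 note: signal counts dimethyl H3K9 product captured on neutravidin plate; 0% = median of DMSO wells and 100% = 0.3 times that DMSO median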
# HTRA1 inhibitor – HTRA1 serine protease inhibitors, primary screen, biochemical, fluorescence polarization, HTS; Q92743; recombinant HTRA1, FP-rhodamine activity-based probe; 0.5% of 340,000 active; inhibition, % at 5.96 µM; in the data active = inhibition above about 36%;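 note: 0% = enzyme with DMSO and 100% = wells lacking enzyme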
# mABHD4 conf – ABHD4 inhibitors, retest, confirmation, biochemical, fluorescence polarization, mouse | shares compounds with mABHD4 FP | purified mABHD4, FP-Rh probe fluorescence polarization | inhibition, % at 8.92 µM | 55% of 1,800 active | AID 720658, 2013;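 active = mean inhibition across replicates above the hit cutoff set in the primary screen, cut at about 30% in these data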;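 note: 0% = wild-type ABHD4 with DMSO and 100% = catalytically dead S159A mutant with DMSO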
# * hit, by the source's call; . = no result given; ! = not active in a repeat. An excerpt weighted towards active compounds, which were near 2.4% of everything screened.
SMILES,SIAE inh,PRMT1 inh,mABHD4 FP,JMJD2C inh,HTRA1 inhibitor,mABHD4 conf
CCC(=O)N1CCc2cc(Br)c(S(=O)(=O)N3CCCC(C(=O)NC(C)(C)C)C3)cc21 (stereo unspecified),-3.9,0.6,3.9,.,.,.
CC1(C(=O)O)CCCN1C(=O)c1ccc(Cl)cc1Cl (stereo unspecified),-5.4,4.2,0.8,.,.,.
Cc1ccc(CN2CCCCC(NC(=O)c3ccccc3C)C2=O)cc1 (stereo unspecified),7.6,-1.6,-0.7,.,.,.
COc1ccc(Br)cc1/C=C(\C(=O)O)c1ccc(S(=O)(=O)N2CCCC2)s1,-3.8,7.5,29.6*,2.1,-9.6,13.3
C=CCN=c1scc(C)n1/N=C/c1ccc(O)c(O)c1,14.5,9.5,40.2*,4.0,34.7,23.2
CCOC(=O)c1c(C)[nH]c(O)c1C=Nc1ccc(Cl)cc1,0.7,6.2,59.1*,-7.5,24.0,7.8
O=C(NCc1ccc(C(=O)NC2CCCC2)cc1)c1cccc(Br)c1,-6.5,-0.6,-6.8,.,.,.
OC(c1ccccc1)C1(c2ccccc2)CCN(Cc2ccccc2)CC1 (stereo unspecified),-1.2,-3.9,4.1,.,.,.
COc1cccc2c(=O)c3cccc(N)c3[nH]c12,6.4,17.1,58.1*,-10.5,31.6,65.6*
O=C(O)c1ccc(N/N=C/c2cn(Cc3ccc(F)cc3)c3ccccc23)cc1,10.4,18.2,49.5*,1.4,-1.6,55.3*
CNC[C@@H](CC1CCCCC1)NC[C@H](CC(C)C)NCCc1cccc(C(F)(F)F)c1,-2.7,1.5,31.1*,3.6,5.3,51.5*
CCOC(=O)N1C2CCC(C2)N1C(=O)OCC,-9.2,-0.3,1.5,.,6.0,.
Cc1ccc(-c2cc(-c3ccccc3)c3c(N)c(S(C)(=O)=O)sc3n2)cc1,-20.1,17.5,-16.3,11.4,-60.0,.
Oc1ccc2ccccc2c1/C=N/c1nccs1,6.2,0.8,6.1,0.8,29.5,.
C=C(C)CN(CC)c1nc(N)c2c(N)nc3c(c2c1C#N)CC(=O)N3C12CC3CC(CC(C3)C1)C2,6.9,9.2,35.6*,1.3,25.3,24.9
COc1cc(-n2nc(C)c3c2OC(N)=C(C#N)C3c2ccccc2)c(Cl)c(Br)c1O (stereo unspecified),5.2,1.7,29.5*,-1.3,27.4,40.1*
C=CCN(c1ccccc1C(=O)O)S(=O)(=O)c1ccc(NC(=O)OC)cc1,-0.2,-0.5,34.6*,11.3,3.2,-5.7
CCn1c(SCC(=O)c2ccc(-c3ccccc3)cc2)nnc1-c1ccc(C(C)(C)C)cc1,1.7,0.8,7.2,.,.,.
Cc1ccc(C(=O)OCC(=O)Nc2cccc(S(=O)(=O)N3CCCCC3)c2)s1,-11.7,3.0,-8.8,.,-33.4,.
CN(c1ccc(NC(=O)Cc2c[nH]c3ccccc23)cc1)c1ccccn1,13.7,2.3,9.9,.,.,.
O=C(NCC1CC1)c1ccc2nc([C@@H]3O[C@H](CO)[C@H](O)[C@H](O)[C@H]3O)[nH]c2c1,0.9,3.2,-6.8,.,.,.
COc1ccc(C(NC(=O)C2CCN(Cc3ccc(Oc4ccccc4)cc3)CC2)c2ccccn2)cc1 (stereo unspecified),-7.4,3.0,1.5,.,.,.
CCCCNc1c(-c2ccc(OC)c(SC3CCCCC3)c2)nc2cc(C)ccn12,12.4,-0.8,30.0*,2.3,5.5,37.0*
COc1ccccc1[C@@H]1C(c2ccccc2)=NN(c2ccc(Br)cc2)[C@H]1C(=O)N1CCOC1=O,-6.3,-3.0,48.7*,.,-14.5,-2.5
CC(=O)N=c1sc2nc3ccccc3nc2n1N(C(C)=O)C(C)=O,2.3,7.8,35.4*,-4.4,5.3,3.3
SMILES,SIAE inh,PRMT1 inh,mABHD4 FP,JMJD2C inh,HTRA1 inhibitor,mABHD4 conf
O=c1ccc2nc3ccccc3sc-2c1,12.9,21.9*,66.2*,.,.,36.8*
O=C(OC12CCCN(C1)/C(=C/c1cccc(Cl)c1)C2)c1ccc(F)cc1 (stereo unspecified),-1.1,-3.2,1.1,.,.,.
O=C(NCCc1ccccc1)c1ccc(=O)oc1,7.1,-1.4,5.1,20.0,4.9,.
COC/C=C/C1=CC2=CC(=O)C(C)(OC(=O)c3cnc4ccccc4n3)C(=O)C2=CN1Cc1ccccc1 (stereo unspecified),14.4,14.4,33.9*,9.6,25.8,13.0
Cc1ccc2cc(NC(=O)C3(C)CCN3C(C)C)ccc2n1 (stereo unspecified),6.2,2.8,-5.1,.,.,.
Cc1nc(N)sc1-c1csc(N(C)c2ccc(O)cc2)n1,9.3,11.5,34.3*,7.1,27.2,10.1
COc1cccc2c(NCc3ccccc3)nc(-n3c(N)nc4ccccc43)nc12,6.7,-3.5,37.1*,.,.,20.5
O=C(CNc1cccc2ccccc12)N/N=C/c1ccc(C(=O)O)cc1,8.9,2.6,29.8*,-1.3,4.4,21.2
CC[C@@H](C)[C@H](CNC)NC[C@@H](Cc1cccc2ccccc12)NCCc1cccc(C(F)(F)F)c1,0.3,-1.6,49.5*,-15.1,-7.4,50.8*
Cc1ccc(S(=O)(=O)Nc2nc3ccc(N)cc3s2)cc1,4.7,6.6,49.1*,5.7,13.6,26.1
Nc1c(O)ccc2c1C(=O)c1ccccc1C2=O,0.7,16.0,44.8*,-8.8,.,47.2*
O=C(NCCCc1ccccc1)O[C@@H]1CC[C@@]23CCCN2C(=O)CCC[C@H]3C1,-1.0,-3.2,2.9,.,.,.
O=C(COC(=O)c1ccccc1)Nc1ncc([N+](=O)[O-])s1,-8.7,24.6*,38.8*,-5.5,10.6,40.5*
Cc1cc(O)ccc1N/C=C/c1onc(C)c1[N+](=O)[O-],3.6,33.2*,55.6*,7.8,34.5,0.1
COC(=O)C1CN(Cc2ccc(F)cc2)CCS(=O)(=O)N1Cc1cn(CCOC(C)=O)nn1 (stereo unspecified),-5.9,3.0,8.3,.,.,.
CCN(CC)CCSc1nc(O)c(Cc2ccccc2)c(=O)n1-c1ccccc1,4.0,20.2,9.9,-4.8,-3.3,.
O=C(OCC#CCSc1nnc(-c2cccc3ccccc23)o1)c1ccncc1,-5.0,1.9,0.2,.,.,.
CCN(CC)c1ccc(C(=O)NNC(=O)C2CSC3(C)CCC(=O)N23)cc1 (stereo unspecified),1.4,-1.9,39.2*,-4.1,-5.7,-1.8
